Laboratory results: publication PMC4570879 (Journal of biomolecular screening, 2014)

Key:
[1] = biological target: T1, Human recombinant catalytic domain of PERK (Homo sapiens, UniProt Q9NZJ5); settings: published PERK inhibitor; cited from earlier work
T1 sequence (Q9NZJ5 536-1116): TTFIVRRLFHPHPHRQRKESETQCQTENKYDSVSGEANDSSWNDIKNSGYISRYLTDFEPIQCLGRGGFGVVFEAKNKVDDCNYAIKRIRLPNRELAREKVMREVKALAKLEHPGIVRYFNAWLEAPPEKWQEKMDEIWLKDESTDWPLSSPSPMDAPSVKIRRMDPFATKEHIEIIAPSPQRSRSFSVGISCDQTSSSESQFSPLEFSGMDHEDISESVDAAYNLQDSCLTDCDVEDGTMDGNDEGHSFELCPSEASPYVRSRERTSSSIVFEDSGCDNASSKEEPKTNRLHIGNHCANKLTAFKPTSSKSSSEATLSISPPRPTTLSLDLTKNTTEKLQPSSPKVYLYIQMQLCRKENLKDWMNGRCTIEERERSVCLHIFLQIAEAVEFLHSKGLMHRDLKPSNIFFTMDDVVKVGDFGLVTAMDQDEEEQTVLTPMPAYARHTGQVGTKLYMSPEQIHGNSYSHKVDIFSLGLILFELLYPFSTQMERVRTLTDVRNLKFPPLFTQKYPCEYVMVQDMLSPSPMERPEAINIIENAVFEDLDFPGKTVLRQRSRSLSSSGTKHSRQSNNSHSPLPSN

PERK = assay: Thapsigargin-induced eIF2α phosphorylation in MEFs; type: cell-based, mouse; settings: wild-type MEFs, pretreated at 50 µM for 1 or 24 h, then thapsigargin 500 nM 1 h
Procedure, shortened: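 Wild-type mouse embryonic fibroblasts were grown in high-glucose DMEM with 4 mM L-glutamine, 10% FBS, penicillin/streptomycin and β-mercaptoethanol. Cells were pretreated with test compound at 50 µM for 1 or 24 h, then with 500 nM thapsigargin for 1 h; PERK⁻/⁻ MEFs served as control.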

[2] = biological target: T1, Human recombinant catalytic domain of PERK; assay: Radiometric PERK kinase assay; type: biochemical; settings: method of replots
Procedure, shortened: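 Radiometric filter assay using GST-tagged human PERK catalytic domain (aa 536–1116) at 8 nM and full-length Flag-tagged eIF2α. Buffer was 20 mM HEPES pH 7.2, 10 mM MgCl₂, 150 mM NaCl, 0.01% Tween 20, with [γ-³³P]ATP, at room temperature. Initial velocity versus ATP was measured at fixed 10 µM eIF2α across several test compound concentrations. Reactions were stopped with 75 mM phosphoric acid, filter-captured, washed and scintillation-counted; no-PERK background; analysed by replots.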

Row | Compound | mechanism of action on PERK [1] | stress-dependent eIF2α phosphorylation (PERK) | mechanism of inhibition with respect to ATP ([2]; ATP variable, fixed eIF2α) | mechanism of inhibition with respect to eIF2α ([2]; eIF2α variable, fixed ATP)
1 | Cn1cc(-c2ccc3c(c2)CCN3C(=O)Cc2cccc(C(F)(F)F)c2)c2c(N)ncnc21 [GSK2606414, 7-Methyl-5-(1-{[3-(trifluoromethyl)phenyl]acetyl}-2,3-di-hydro-1H–indol-5-yl)-7H–p yrrolo[2,3-d]pyrimidin-4-amine] | ATP competitive |  |  | 
2 | O=c1ccc2nccc3c4ccccc4n1c23 [LDN-0022506, canthin-6-one] |  | inhibited | noncompetitive | noncom-petitive
